Experimental data collected from several papers.
Each line is one published result; the experiments were not run side by side.
BTK: Tyrosine-protein kinase BTK (BTK, Homo sapiens, UniProt Q06187)

| Structure (SMILES) | target | read-out | mode | technique | tested at | measurement | value |
| --- | --- | --- | --- | --- | --- | --- | --- |
| COc1ccc(COc2ccc(Cc3cnc(N)nc3N)cc2OC)cc1 | BTK | cell-free assay | – | – | 0.5 µM | remaining signal | 104% |
| COc1ccc2c(c1)O[C@@H](c1ccc(OC)c(OC)c1)C[C@H]2NC(=O)C1(c2ccc3c(c2)OC(F)(F)O3)CC1 | BTK | cell-free assay | – | competition with immobilised ligand | 1 µM | remaining binding | 81% |
| CC(C)(O)[C@H]1CC[C@H](Nc2ccc3ncc(-c4cccc(C(F)(F)F)c4)n3n2)CC1 | BTK | enzyme activity | inhibitor | – | 1 µM | remaining activity | 88% |
| COc1ccc(F)cc1C(=O)NCc1ccc(-c2nn([C@@H](C)C(F)(F)F)c(N)c2C(N)=O)cc1 | Tyrosine-protein kinase BTK (BTK, Homo sapiens, UniProt Q06187, C481S) | binding | – | SPR | – | koff | 0.00013 s⁻¹ |
| CC(C)(C)c1nc(-c2cccc(NS(=O)(=O)c3c(F)cccc3F)c2F)c(-c2ccnc(N)n2)s1 | BTK | enzyme activity | inhibitor | radiometric | 1 µM | remaining activity | 96% |
| CCC(=O)N[C@H]1CC[C@@H](C(=O)N(C)c2ccc(-c3nc4ccccc4o3)cc2)C1 | BTK | cell-free assay | – | competition with immobilised ligand | 1 µM | remaining binding | 77% |
| N#CCCc1ccc2c(c1)-c1[nH]c3ccc([N+](=O)[O-])cc3c1CC(=O)N2 | BTK | cell-free assay | – | – | 0.5 µM | remaining signal | 94.6% |
| COc1cc(Nc2cnc(C#N)c(O[C@H](C)CN(C)C)n2)ncc1-c1cnn(C)c1 | BTK | enzyme activity | inhibitor | radiometric | 10 µM | remaining activity | 60% |
| Cc1cc(NC(=O)c2cccc3cc(-c4cccc5[nH]nc(N)c45)ccc23)ccc1F | BTK | enzyme activity | inhibitor | – | 0.1 µM | activity vs control | 99% |
| Nc1nc(Nc2ccccc2)sc1C(=O)c1c(F)cccc1F | BTK | enzyme activity | inhibitor | – | 10 µM | remaining activity | 68% |
| O=C(Nc1cnn(-c2csc(C(=O)NC3COC3)c2)c1)Nc1ccccc1Cl | BTK | enzyme activity | inhibitor | – | 5 µM | remaining activity | 92.6% |
| Cc1cnc(NC2CCOCC2)nc1-n1cnc(C(=O)NC(CN)c2cc(F)cc(Cl)c2)c1 (stereo not drawn) | Tyrosine-protein kinase BTK (BTK, Homo sapiens, UniProt Q06187, R28H) | enzyme activity | inhibitor | radiometric | 1 µM | remaining activity | 99% |
| CC(C)(C=C(C#N)C(=O)N1CCC[C@H]1Cn1nc(-c2ccc(Oc3ccccc3)cc2F)c2c(N)ncnc21)N1CCOCC1 | BTK | enzyme activity | inhibitor | – | – | kinact | 0.0048 s⁻¹ |
| c1nc2c(Nc3ccc4c(c3)OCCO4)nc(Nc3ccc4c(c3)OCCO4)nc2[nH]1 | BTK | enzyme activity | inhibitor | – | 10 µM | activity vs control | 0.65% |
| NS(=O)(=O)c1cc(NC(=O)C2(c3ccccc3Cl)CC2)ccc1Oc1cccc(Cl)c1 | BTK | cell-free assay | – | competition with immobilised ligand | 1 µM | remaining binding | 88% |
| CN(C)C1CCN(CC#Cc2nn(C3CCCC3)c3nc(NCc4ccccc4)ncc23)C1 (stereo not drawn) | BTK | enzyme activity | inhibitor | FRET | 1 µM | inhibition | 5% |
| Cc1sc(C(=O)NC2COC2)cc1-n1cc(NC(=O)Nc2c(F)cccc2Cl)cn1 | BTK | enzyme activity | inhibitor | – | 10 µM | remaining activity | 87.6% |
| CC(=O)N1CCC(c2ccc(C(=O)NC(=N)N)cc2C(F)(F)F)CC1 | BTK | cell-free assay | – | competition with immobilised ligand | 1 µM | remaining binding | 100% |
| C=CC(=O)N1CCC[C@@H]1Cn1nc(-c2ccc(Oc3ccccc3)cc2F)c2c(N)ncnc21 | BTK | enzyme activity | inhibitor | – | – | kinact | 0.0034 s⁻¹ |
| CNCc1ccccc1-c1csc([C@H](C)Nc2nc(C)nc3cc(OC)c(OC)cc23)c1 | BTK | cell-free assay | – | competition with immobilised ligand | 1 µM | remaining binding | 89% |
| Cc1ccc(C(=O)NCc2ccsc2)cc1C#Cc1cn(C(C)C)c2ncnc(N)c12 | BTK | enzyme activity | inhibitor | – | 1 µM | activity vs control | 73% |
| CCC(=N\O)/C(C)=C/c1ccc(F)cc1 | BTK | cell-free assay | – | competition with immobilised ligand | 1 µM | remaining binding | 78% |
| Oc1cccc(-c2nc(N3CCOCC3)c3oc4ncccc4c3n2)c1 | BTK | enzyme activity | inhibitor | – | 10 µM | remaining activity | 82% |
| CN(C)CC#Cc1ccc(OCCCc2sc(N3CCc4cccc(C(=O)Nc5nc6ccccc6s5)c4C3)nc2C(=O)O)c(F)c1 | BTK | cell-free assay | – | competition with immobilised ligand | 1 µM | remaining binding | 96% |
| O=C1Nc2ccc(Cl)cc2C1=Cc1cc(Cl)c(O)c(Cl)c1 | BTK | cell-free assay | – | – | 0.5 µM | remaining signal | 92.1% |
| C[C@@H]1CN(c2cc(-c3n[nH]c4ccc(OC5(C)CC5)cc34)ncn2)C[C@H](C)O1 | BTK | cell-free assay | – | competition with immobilised ligand | 0.1 µM | remaining binding | 73% |
| Cc1ccc(NC(=O)c2ccc(C)c(C(F)(F)F)c2)cc1C#Cc1nn(C2CCC(O)CC2)c2ncnc(N)c12 (stereo not drawn) | BTK | cell-free assay | – | – | 10 µM | remaining signal | 10% |
